From PubChem
Most compounds without a hit are left out; they make up all but 2.6% or so of the library.
mABHD4 FP: ABHD4 (mouse) inhibition, primary FP screen; Q8VD66; purified mABHD4, FP-Rh probe fluorescence polarization; inhibition, % at 8.92 µM; 0.54% of 370,000 active; AID 720543;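 active means inhibition exceeding the mean over every tested compound plus 3 SD, cut at about 30% in these data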;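 further: 0% = plate median of compound wells and 100% = S159A mutant with DMSO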
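Assay system: Wild-type mouse ABHD4 protein | Medium: HEPES pH 7.0 buffer, 150 mM NaCl, 0.01% Pluronic F-127 | Incubation: Enzyme–compound pre-incubation 45 min, then probe 60 min, both 25 °C | Technique: Fluorescence polarization with parallel and perpendicular emission, 525/598 nm | Evaluation: % inhibition of FP-Rh probe binding versus controls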
SIAE inh: human SIAE inhibition, primary screen; SIAE FP-Rh probe binding, fluorescence polarization; AID 1053197; 0.69% of 370,000 active; inhibition, % at 9.66 µM; Q9HAT2;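 active means inhibition above a cutoff: mean of compounds within the control limits plus 3 SD of those, cut at about 17% in these data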;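 further: 0% = plate median of compound wells and 100% = probe without SIAE protein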
HTRA1 inh: blocks human HTRA1 serine peptidase; 0.5% of 340,000 active; recombinant HTRA1, FP-rhodamine activity-based probe, fluorescence polarization; inhibition, % at 5.96 µM; Q92743; in the data active means inhibition above about 36%;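 further: 0% = enzyme with DMSO and 100% = wells lacking enzyme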
Target sequence (Q92743 whole entry, looked up): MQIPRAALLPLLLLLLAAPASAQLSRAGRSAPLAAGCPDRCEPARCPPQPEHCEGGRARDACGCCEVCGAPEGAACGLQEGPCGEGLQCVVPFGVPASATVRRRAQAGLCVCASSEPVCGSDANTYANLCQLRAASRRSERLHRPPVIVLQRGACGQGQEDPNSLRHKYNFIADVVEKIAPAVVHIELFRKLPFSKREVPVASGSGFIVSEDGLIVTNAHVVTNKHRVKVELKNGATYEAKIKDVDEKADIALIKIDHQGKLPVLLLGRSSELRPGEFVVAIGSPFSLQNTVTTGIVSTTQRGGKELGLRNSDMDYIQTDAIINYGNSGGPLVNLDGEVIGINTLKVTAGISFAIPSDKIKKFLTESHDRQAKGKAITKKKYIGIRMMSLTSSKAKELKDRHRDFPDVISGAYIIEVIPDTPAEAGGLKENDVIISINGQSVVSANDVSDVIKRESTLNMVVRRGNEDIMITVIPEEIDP
TCR CD3 inh: blocks the human TCR-CD3 interaction. TAMRA-labeled TCR probe fluorescence, biochemical. inhibition, % at 9.4 µM. 0.37% of 360,000 active. AID 651800; in the data active means inhibition above about 19%;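 further: recombinant mutant TCR 2C K166C tagged with TAMRA read by polarization; 0% = receptor in buffer alone and 100% = receptor with positive control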
PRMT1 inh: inhibitors of human PRMT1; 1.3% of 370,000 active; recombinant PRMT1, activity-based probe fluorescence polarization; inhibition, % at 2.79 µM;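 active means inhibition above about 21% made by adding two undisclosed values, limit read from the data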
Active calls of the source: *; · = no result given.

SMILES | mABHD4 FP | SIAE inh | HTRA1 inh | TCR CD3 inh | PRMT1 inh
Cn1ccnc1SCC(=O)Nc1sccc1C#N | 1 | 1 | 1 | 2 | 22*
CCCOc1ccc(N2C(=O)CC(NCCNc3ccc(S(=O)(=O)CC)cc3)C2=O)cc1 (stereo not given) | 1 | -9 | -5 | 6 | 7
Cc1c(Cl)sn(-c2ccc(Cl)cc2)c1=O | 3 | -4 | -3 | -4 | 68*
O=C1NC(=O)N2CCSC2(Cc2ccccc2)N1 (stereo not given) | 3 | 6 | 2 | -1 | 21*
O=C(Cc1ccccc1F)N1CCC(n2nnc3ncccc32)CC1 | 1 | 9 | · | · | 0
Cc1nc(N)sc1-c1csc(Nc2ccccn2)n1 | 20 | 2 | 24 | -4 | 23*
COC(=O)[C@]12C[C@H](CC(=O)NCC3CCCCC3)C(=O)N(Cc3cccc4ccccc34)C1=C[C@H](COCc1ccccc1)O[C@@H]2C | -3 | 1 | · | · | -2
COc1ccccc1-c1nnc2n1N=C(c1ccc(O)c(O)c1)CS2 | · | · | 43* | · | ·
N#Cc1ccc(C(C(=O)NC2CCCCC2)n2c(=O)c(-c3ccco3)nc3ccccc32)cc1 (stereo not given) | -3 | -16 | · | 3 | 22*
Cc1cc(N)ccc1N1CCCC1 | · | · | 82* | · | ·
CCCCS(=O)(=O)N1C2=NC3=C(C(=O)N(CCOC)C3=O)C3N(C)c4ccccc4[C@]23C[C@H]1CO (stereo not given in full) | 9 | 4 | · | · | 2
CCN1CCN(c2nc3c(C)cccn3c(=O)c2/C=C(\C#N)C(=O)NCCOC)CC1 | -9 | -1 | 5 | -11 | 23*
CCOC(=O)N1CCC(NC(=O)C2CCN(C(=O)N3CC(C)Oc4ccc(C)cc43)CC2)CC1 (stereo not given) | -5 | -8 | 1 | 4 | -2
Fc1ccc(C2=CC(c3ccco3)n3ncnc3N2)cc1 (stereo not given) | · | · | 0 | · | ·
NC1=NC(=Nc2cccc(S(N)(=O)=O)c2)c2ccccc21 | 4 | -5 | 7 | 2 | 1
O=C(/C=C/c1cccc(Cl)c1)c1ccc([N+](=O)[O-])o1 | 8 | -5 | 43* | 7 | 17
O=C(NCc1ccco1)C1CCCN(c2ncccn2)C1 (stereo not given) | 1 | 0 | · | · | 3
Cc1nnc(SCC2=C(C(=O)O)N3C(=O)[C@@H](NC(=O)Cn4cnnn4)[C@H]3SC2)s1 | -1 | 0 | 3 | 1 | 16
Cc1ccc(C)c(C(=O)COc2ccc(C)nc2[N+](=O)[O-])c1 | 11 | 5 | 3 | 5 | 21*
CCn1c(=O)n2n(c1=O)[C@H]1C[N+](Cc3ccc4c(c3)OCO4)=C(N)NC1=C(C)C2 | 1 | 7 | · | · | 0
O=C1NCCCC2c3c(cc(Br)c(O)c3Br)OC12N1CCCCC1 (stereo not given) | 27 | 4 | 6 | 7 | 79*
COc1ccc(C(=O)Nc2ccc(S(=O)(=O)Nc3cc(C)nc(C)n3)cc2)c(OC)c1 | -5 | -9 | 0 | -9 | 21*
O=C(Nc1ccc2c(c1)OCO2)NC1(C(F)(F)F)Oc2ccccc2O1 | 14 | 4 | 7 | -3 | 22*
COC(=O)C1CN(Cc2ccc(OC)cc2)CCS(=O)(=O)N1Cc1cn(Cc2ccccc2)nn1 (stereo not given) | 3 | 2 | · | · | 2
COc1ccc(C2C(C(=O)Nc3ccc(Cl)cc3)CCC(=O)N2c2ccc(OC)cc2)cc1 (stereo not given) | -3 | -2 | · | · | -5
SMILES | mABHD4 FP | SIAE inh | HTRA1 inh | TCR CD3 inh | PRMT1 inh
Nc1ccc(S(=O)(=O)c2cc(O)c3ccccc3c2O)cc1 | 48* | 1 | 19 | 6 | 24*
Cn1c(SCC(=O)c2ccc3c(c2)OCO3)nnc1C1COc2ccccc2O1 (stereo not given) | -9 | -4 | 7 | 7 | 22*
N#CC1(C#N)COC23CCCCC2C1(C#N)C(=N)O3 (stereo not given) | 17 | 11 | 13 | 19 | 22*
O=C(NCC1CCCCC1)c1ccc(F)c(S(=O)(=O)N2CCOCC2)c1 | -1 | -7 | -4 | 1 | -2
CC1(C)Cc2ccccc2/C(=C/C(=O)N2CCCCCC2)N1 | 5 | -16 | -1 | 6 | 22*
CCc1ccc2c(c1)C1(NN=C(c3cccc4ccccc34)S1)C(=O)N2 (stereo not given) | 29 | 5 | 55* | -2 | 9
Cc1cccc(NC(=O)CSc2nc(N)cc(N)n2)c1 | -2 | -4 | -1 | -1 | 2
CCC1OC23CCCCC2C(C#N)(C(=N)O3)C1(C#N)C#N (stereo not given) | 15 | 17 | 28 | 11 | 14
COc1ccc(NC(=O)NNC(=O)CCc2ccc(O)c(O)c2)cc1OC | 15 | 7 | 10 | 8 | 23*
